Laboratory results as given in ChEMBL document CHEMBL1125717, “Synthesis and biological evaluation of cyclopropyl analogues of 2-amino-5-phosphonopentanoic acid” (J Med Chem, 1991).

Legend:
Glutamate NMDA receptor [1] = assay: Compound was tested in vitro for N-methyl-D-aspartate glutamate receptor binding using [3H]L-glutamate; assay type: protein-complex assay
How it was run: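 Rat forebrain synaptic plasma membranes (male Sprague–Dawley, 30–45 days old) were pretreated with 0.04% Triton X-100 for 30 min at 37 °C and washed four times in 50 mM Tris/acetate, pH 7.4. Incubation: 10 nM [3H]-L-glutamate, membranes at 0.25–0.35 mg/mL final, 10 min at 4 °C, then filtration through PEI-treated filters. Nonspecific binding: 0.1 mM L-glutamate. IC50 by logit–log; Ki by Cheng–Prusoff. Mean ± SEM, ≥3 experiments in triplicate.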

[2] = Compound was tested in vitro for Non N-methyl-D-aspartate glutamate receptor binding using [3H]- -Kainate; parameters: species or system Rattus norvegicus
How it was run: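 Rat forebrain synaptic membranes (male Sprague–Dawley, 30–45 days old) were treated with 0.04% Triton X-100 for 30 min at 37 °C and washed in 50 mM Tris/acetate pH 7.4. Incubation used 0.5 nM [3H]kainate and graded compound concentrations, with 0.25–0.35 mg/mL membrane, for 60 min at 4 °C. Bound ligand was separated by centrifugation; 0.1 mM kainate defined nonspecific binding. IC50 was derived by logit–log and Ki by Cheng–Prusoff, from ≥3 triplicate experiments.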

[3] = Compound was tested in vitro for Non N-methyl-D-aspartate glutamate receptor binding using [3H]kainate; parameters: species or system Rattus norvegicus
How it was run: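 Triton X-100-treated (0.04%, 30 min, 37 °C), washed rat forebrain synaptic membranes (male Sprague–Dawley, 30–45 days), 0.25–0.35 mg/mL final in 50 mM Tris/acetate, pH 7.4. Incubated with 0.5 nM [3H]kainate for 60 min at 4 °C; bound ligand separated by centrifugation. Nonspecific binding: 0.1 mM kainate. IC50 by logit–log; Ki by Cheng–Prusoff. Mean ± SEM, ≥3 experiments in triplicate.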

Glutamate NMDA receptor [4] = assay: Compound was tested in vitro for its inhibitory activity against N-methyl-D-aspartate glutamate receptor using [3H]MK-801; assay type: protein-complex assay
How it was run: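 Functional modulation assay on washed rat synaptic membranes pretreated with 0.04% v/v Triton X-100. Incubated 30 min at 25 °C with 5.0 nM [3H]MK-801, 10.0 nM L-glutamate and graded compound concentrations in 50 mM Tris/acetate, pH 7.4. Filter-bound radioactivity counted by scintillation. Nonspecific binding: 60 μM MK-801. IC50 from logit–log transformation. Mean ± SEM, ≥3 experiments in triplicate.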

Compound	Ki (Glutamate NMDA receptor [1])	Ki [2]	Ki [3]	IC50 (Glutamate NMDA receptor [4])
NC(CCCP(=O)(O)O)C(=O)O (centres undefined)	0.42 µM	> 100 µM	–	–
N[C@@]1(C(=O)O)CC1CCP(=O)(O)O (some centres undefined)	26.7 µM	–	> 100 µM	18.1 µM
N[C@]1(C(=O)O)CC1CCP(=O)(O)O (some centres undefined)	18.7 µM	–	> 100 µM	15.2 µM
NC(C(=O)O)C1CC1CCP(=O)(O)O (centres undefined)	> 50 µM	–	> 100 µM	–
N[C@H](C[C@@H]1CC1P(=O)(O)O)C(=O)O (some centres undefined)	1.6 µM	–	> 100 µM	2.7 µM
NC(C(=O)O)C1CC1CP(=O)(O)O (stereo in doubt; 13a)	18.9 µM	–	–	22.6 µM
NC(C(=O)O)C1CC1CP(=O)(O)O (stereo in doubt; 13b)	9.5 µM	–	> 100 µM	13.3 µM
NC(C(=O)O)C1CC1CCCP(=O)(O)O (stereo in doubt; 33c)	12.5 µM	–	> 100 µM	–
NC(C(=O)O)C1CC1CCCP(=O)(O)O (stereo in doubt; 33d)	> 50 µM	–	–	–
O=C(O)[C@@H]1C[C@H](CP(=O)(O)O)CCN1 [SELFOTEL]	0.16 µM	–	> 100 µM	0.14 µM
